Results on 42 compounds are retold here after ChEMBL document CHEMBL4257552, “2-Aminobenzimidazoles as antibiofilm agents against Salmonella enterica serovar Typhimurium” (Medchemcomm, 2018).

SMILES strings stand for the structures. pIC50: −log10 of the molar value.

For one data set, the system named is Salmonella typhimurium. Description: Antibiofilm activity against Salmonella typhimurium ATCC 14028 after 24 hrs by crystal violet staining based assay. Format: functional, organism-based, Salmonella enterica subsp. enterica serovar Typhimurium. The conditions noted are these: Salmonella enterica, ATCC 14028, 24 h. The procedure, abridged:
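S. Typhimurium ATCC 14028 overnight TSB culture subcultured to OD600 0.08 in 1:20 TSB:water, compound added at set concentrations, static incubation in PVC 96-well plates 24 h at 30 °C. IC50 from dose-response curves.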
For the compound `CCCCCc1ccc(C(=O)Nc2ccc3c(c2)nc(N)n3C2CCCCC2)cc1`, the pIC50 is 4.70 to 4.82. As to `CCc1ccc(C(=O)Nc2ccc3c(c2)nc(N)n3CCCc2ccccc2)cc1`, the pIC50 was 4.40 to 4.70.

`CCCCCOc1ccc(C(=O)Nc2ccc3c(c2)nc(N)n3CCCc2ccccc2)cc1.Cl`: the pIC50 is 5.28. On the same count and under the same terms, next, `CCCCCCCCCCCC(=O)Nc1ccc2c(c1)nc(N)n2CCCc1ccccc1`: less than 4.30; `CCCOc1ccc(C(=O)Nc2ccc3c(c2)nc(N)n3CCCc2ccccc2)cc1`: 4.82 to 5.00. Consider `CCCCCc1ccc(C(=O)Nc2ccc3nc(N)n(C)c3c2)cc1`, for which the pIC50 is 4.40 to 4.70. For the compound `CCCCCc1ccc(C(=O)Nc2ccc3nc(N)n(CC)c3c2)cc1`, the pIC50 was 4.40 to 4.70. With `CCCCCCCCCC(=O)Nc1ccc2c(c1)nc(N)n2CCCc1ccccc1`, the pIC50 is 4.82 to 5.00. The compound `CCCCCCCc1ccc(C(=O)Nc2ccc3c(c2)nc(N)n3CCCc2ccccc2)cc1` showed a pIC50 of 4.70 to 4.82.

`CCCCCc1ccc(C(=O)Nc2ccc3c(c2)nc(N)n3CCCCc2ccccc2)cc1` gave a pIC50 of 5.02. For the compound `CCCCCCCCn1c(N)nc2cc(NC(=O)c3ccc(CCCCC)cc3)ccc21`, the pIC50 is 5.18. Still for that read-out and setting: with `Cl.Nc1nc2cc(NC(=O)Nc3ccc(Cl)c(Cl)c3)ccc2n1CCCc1ccccc1` the figure was 5.11; with `CCCCCCCCc1ccc(C(=O)Nc2ccc3c(c2)nc(N)n3CCCc2ccccc2)cc1`, less than 4.30; with `CCCCCCc1ccc(C(=O)Nc2ccc3c(c2)nc(N)n3CCCc2ccccc2)cc1`, 4.70 to 4.82. Same read-out and setting: next, `CCCCCCCC(=O)Nc1ccc2c(c1)nc(N)n2CCCc1ccccc1`: less than 4.40. `CCCCCc1ccc(C(=O)Nc2ccc3nc(N)n(C(C)C)c3c2)cc1` showed a pIC50 of 4.40 to 4.70.

Compound `CCCCCCn1c(N)nc2cc(NC(=O)c3ccc(CCCCC)cc3)ccc21` had a pIC50 of 4.97. Turning to `Cl.Nc1nc2cc(NC(=O)c3cc(Cl)cc(Cl)c3)ccc2n1CCCc1ccccc1`, the pIC50 is 4.82 to 5.00. On the same count and under the same terms, with `CCCCCc1ccc(C(=O)Nc2ccc3c(c2)nc(N)n3CCCC)cc1` the figure was 4.70 to 4.82. The same measure, in the same setting: with `CCCCCCCCC(=O)Nc1ccc2c(c1)nc(N)n2CCCc1ccccc1` the figure was 4.70 to 4.82; with `CCCCCCCCCCC(=O)Nc1ccc2c(c1)nc(N)n2CCCc1ccccc1`, 4.82 to 5.00. Take `Nc1nc2cc(NC(=O)c3cc(Br)cc(Br)c3)ccc2n1CCCc1ccccc1`: the pIC50 was 5.25. In the case of `Nc1nc2cc(NC(=O)c3ccc(Br)c(Br)c3)ccc2n1CCCc1ccccc1`, the pIC50 is 5.27. On the same count and under the same terms, with `Nc1nc2cc(C(=O)Nc3ccc(Cl)c(Cl)c3)ccc2n1CCCc1ccccc1` the figure was 4.90. `CCCCCc1ccc(C(=O)Nc2ccc3c(c2)nc(N)n3C2CCCC2)cc1` gave a pIC50 of 4.70 to 4.82. On the same count and under the same terms, with `CCCCCc1ccc(C(=O)Nc2ccc3[nH]c(N)nc3c2)cc1` the figure was 4.40 to 4.70; with `CCCCCCn1c(N)nc2ccc(NC(=O)c3ccc(CCCCC)cc3)cc21`, 4.82 to 5.00; with `CCCCOc1ccc(C(=O)Nc2ccc3c(c2)nc(N)n3CCCc2ccccc2)cc1`, 4.70 to 4.82. `CCCCCCCCCCCCCC(=O)Nc1ccc2c(c1)nc(N)n2CCCc1ccccc1` gave a pIC50 of less than 4.30.

As to `CCCCCc1ccc(C(=O)Nc2ccc3c(c2)nc(N)n3CCc2c[nH]c3ccccc23)cc1`, the pIC50 is 4.82 to 5.00. Still for that read-out and setting: next, `CCCCc1ccc(C(=O)Nc2ccc3c(c2)nc(N)n3CCCc2ccccc2)cc1`: 4.82 to 5.00; `CCCCCc1ccc(C(=O)Nc2ccc3c(c2)nc(N)n3C(C)C)cc1`: 4.40 to 4.70; `CCCc1ccc(C(=O)Nc2ccc3c(c2)nc(N)n3CCCc2ccccc2)cc1`: 4.70 to 4.82. On the same count and under the same terms, next, `CCCCCc1ccc(C(=O)Nc2ccc3c(c2)nc(N)n3CC(C)C)cc1`: 4.82 to 5.00; `CCCCCCC(=O)Nc1ccc2c(c1)nc(N)n2CCCc1ccccc1`: 4.40 to 4.70.

As to `Cl.Nc1nc2cc(NC(=O)c3ccc(Cl)c(Cl)c3)ccc2n1CCCc1ccccc1`, the pIC50 was 5.20.

Turning to `CCCCCc1ccc(C(=O)Nc2ccc3nc(N)n(CCCC)c3c2)cc1`, the pIC50 was 4.82 to 5.00. Compound `CCCCCc1ccc(C(=O)Nc2ccc3c(c2)nc(N)n3CCCc2ccccc2)cc1` gave a pIC50 of 4.88. Same read-out and setting: with `CCCCCc1ccc(C(=O)Nc2ccc3c(c2)nc(N)n3C)cc1` the figure was 4.40 to 4.70; with `CCCCCc1ccc(C(=O)Nc2ccc3c(c2)nc(N)n3CCc2cnc[nH]2)cc1`, 4.40 to 4.70; with `CCCCCCCCCCCCn1c(N)nc2cc(NC(=O)c3ccc(CCCCC)cc3)ccc21`, 4.40 to 4.70. Take `CCCCCCCCCCn1c(N)nc2cc(NC(=O)c3ccc(CCCCC)cc3)ccc21`: the pIC50 is 4.40 to 4.70.

The test system of another data set is Salmonella typhimurium. Briefly: Inhibition of planktonic growth of Salmonella typhimurium ATCC 14028 after 2 to 24 hrs. The settings on record: salmonella enterica subsp. enterica serovar typhimurium. Format: organism-based. The gist of the method: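 Overnight TSB culture diluted into fresh 1:20 TSB (OD600 0.08), 3 mL tubes with compound or untreated control, shaken at 30 °C. Samples at 2, 4, 6, 8 and 24 h serially diluted in 1:20 TSB, plated on nutrient agar, incubated overnight at 37 °C, and colonies counted.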
Turning to `CCCCCOc1ccc(C(=O)Nc2ccc3c(c2)nc(N)n3CCCc2ccccc2)cc1.Cl`, the “growth inhibition (GI)” value is on record as “Non-Toxic”. As to `Cl.Nc1nc2cc(NC(=O)Nc3ccc(Cl)c(Cl)c3)ccc2n1CCCc1ccccc1`, the Activity entry is recorded as “Non-Toxic”.

In another data set the test system is Galleria mellonella. Description: Toxicity in Galleria mellonella at 400 mg/kg. Format: organism-based. The conditions noted are these: in vivo.
`Cl.Nc1nc2cc(NC(=O)c3cc(Cl)cc(Cl)c3)ccc2n1CCCc1ccccc1`: the Activity result is on record as “Non-Toxic”. Still for that read-out and setting: with `Cl.Nc1nc2cc(NC(=O)c3ccc(Cl)c(Cl)c3)ccc2n1CCCc1ccccc1` the entry was “Non-Toxic”.

For orientation: pIC50 means the IC50 on a negative log10 scale, so that one unit is a factor of ten. The low end stands for a large IC50, the high end for a small IC50.
